Compound activity deposited in PubChem by several laboratories.
TNAP inh hiacc – inhibitors of human TNAP at high phosphate acceptor concentration | P05186 | purified TNAP, CDP-star luminescence, 1 M DEA | inhibition, % at 20 µM | hit rate 0.03% among 200,000 | AID 1135;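 active = over 50% inhibition of tissue-nonspecific alkaline phosphatase at 20 µM in the single-dose screen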;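 note: plate controls were DMSO wells for no effect and EDTA-quenched wells as full inhibition for full effect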
Target sequence (P05186 whole entry, looked up): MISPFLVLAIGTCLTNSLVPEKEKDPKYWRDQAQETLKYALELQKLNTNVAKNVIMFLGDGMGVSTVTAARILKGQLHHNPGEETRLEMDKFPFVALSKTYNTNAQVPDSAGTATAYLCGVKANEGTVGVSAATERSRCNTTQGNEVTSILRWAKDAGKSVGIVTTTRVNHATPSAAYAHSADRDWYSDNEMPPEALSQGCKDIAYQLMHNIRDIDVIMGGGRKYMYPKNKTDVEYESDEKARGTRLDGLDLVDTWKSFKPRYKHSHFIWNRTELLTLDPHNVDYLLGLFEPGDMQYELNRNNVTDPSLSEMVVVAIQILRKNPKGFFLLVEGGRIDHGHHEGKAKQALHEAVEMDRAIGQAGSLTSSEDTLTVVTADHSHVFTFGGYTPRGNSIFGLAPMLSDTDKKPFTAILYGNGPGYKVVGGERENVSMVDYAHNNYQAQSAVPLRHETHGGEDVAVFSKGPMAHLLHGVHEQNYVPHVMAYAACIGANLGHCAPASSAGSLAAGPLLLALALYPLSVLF
bCat KO growth – beta-catenin-lacking colon tumor cell growth suppression; HCT116 beta-catenin knockout viability, CellTiter-Glo, 60 h; stronger effect = lower value; viability, % at 10 µM; hit rate 1.5% among 140,000; AID 818;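 active = viability at or under a set limit, the compound median less 4 SD, cut at about 6% in these data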;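 note: 0% = Hyamine 1622 control at 20 µM and 100% = untreated cell control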
TNAP inh noacc – TNAP (human) inhibition, acceptor-free conditions | P05186 | purified TNAP, CDP-star luminescence, 30 min | inhibition, % at 20 µM | hit rate 0.26% among 200,000;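 active = tissue-nonspecific alkaline phosphatase inhibition above about 50% at 20 µM in the single-dose screen, limit read from the data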;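 note: 0% = DMSO negative control and 100% = EDTA positive control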
TNAP act hiacc – increases human TNAP activity under high phosphate acceptor concentration; P05186; purified TNAP, CDP-star luminescence, 1 M DEA, 30 min; stronger effect = higher value; 0 = EDTA background, 1 = DMSO-only activity; activation factor at 20 µM; AID 1136; 200,000 tested, under 10 active;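 active = activation factor at least 2 at 20 µM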
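system = human TNAP | amount = enzyme diluted 1/800 final | reagent = 100 µM CDP-star substrate | signal = luminescent substrate turnover signal | dosing = one dose, 20 µM | benchmarks = EDTA negative control, DMSO positive control | measure = activation factor | timing = 30 min reaction, room temperature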
Lmaj promast – reduces viability of Leishmania major promastigotes; hit rate 9% among 200,000; resazurin fluorescence viability; inhibition, % at 10 µM; in the data active = inhibition above about 50%;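 note: promastigotes grown with compound for 44 hours at 28 °C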
HCT116 PTEN-null – growth suppressors of cells with PTEN tumor suppressor deletion; HCT116 PTEN-null viability, CellTiter-Glo, 60 h; stronger effect = lower value; hit rate 1.2% among 140,000; viability, % at 10 µM; AID 827;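 active = viability at or below a set limit, 4 SD under the median of all tested compounds, cut at about 3.7% in these data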;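 note: PTEN knockout HCT116 line with beta catenin targeted HCT116 as companion control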
* marks the source's active call; other numbers are inactive results. This is a sample that favours compounds with a hit; in the whole collection about 9.6% have one here.

How did CN(C)S(=O)(=O)c1cc(NC(=O)c2cc(=O)[nH]c3ccccc23)ccc1Cl do in these assays?
TNAP inh hiacc: -1; TNAP inh noacc: -2; TNAP act hiacc: 1; Lmaj promast: 1

What do the screens show for `O=C(CC(=O)c1ccccc1O)c1cccc(F)c1`?
TNAP inh hiacc: -5; bCat KO growth: 28; TNAP inh noacc: -11; TNAP act hiacc: 1; Lmaj promast: 98*; HCT116 PTEN-null: 31

How did Cc1c(NC(=O)c2cccs2)cccc1C(=O)O do in these assays?
TNAP inh hiacc: -7; bCat KO growth: 96; TNAP inh noacc: -9; TNAP act hiacc: 1.1; Lmaj promast: 81*; HCT116 PTEN-null: 87

Results for Cc1nn(-c2ccccc2)c(C)c1/C=N/NC(=O)c1cc(-c2ccc(Br)s2)[nH]n1 ?
TNAP inh hiacc: 2; bCat KO growth: 22; TNAP inh noacc: 44; TNAP act hiacc: 1; Lmaj promast: 56*; HCT116 PTEN-null: 21

How did CCOC(=O)C1(Cc2cccc(F)c2)CCN(Cc2cn(CC)nc2C)CC1 do in these assays?
TNAP inh hiacc: -5; TNAP inh noacc: -8; TNAP act hiacc: 1.1; Lmaj promast: 71*

What do the screens show for `CCN1CCCC(CO)(Cc2ccccc2)C1` (stereo not given)?
TNAP inh hiacc: -5; TNAP inh noacc: -7; TNAP act hiacc: 1; Lmaj promast: 1

How did Cc1ccc(C)c(N(CC(=O)Nc2cc(Cl)ccc2Oc2ccccc2)S(C)(=O)=O)c1 do in these assays?
TNAP inh hiacc: -6; bCat KO growth: 70; TNAP inh noacc: -11; TNAP act hiacc: 1.1; Lmaj promast: 52*; HCT116 PTEN-null: 54

What do the screens show for `C=C(C)C1CC=C(C)/C(=N/NC(=O)c2ccccc2[N+](=O)[O-])C1` (stereo not given)?
TNAP inh hiacc: -6; TNAP inh noacc: -3; TNAP act hiacc: 1.1; Lmaj promast: 63*

What do the screens show for `COc1ccc(F)cc1C(=O)C1CCCN(Cc2ccc3c(c2)OCCO3)C1` (stereo not given)?
TNAP inh hiacc: 0; TNAP inh noacc: -1; TNAP act hiacc: 1; Lmaj promast: 104*

What do the screens show for `COC(=O)CCC/C=C1\SC[C@@H](NC(=O)c2ccccc2)C1NC(C)=O` (stereo not given in full)?
TNAP inh hiacc: -3; bCat KO growth: 96; TNAP inh noacc: 0; TNAP act hiacc: 1; Lmaj promast: -4; HCT116 PTEN-null: 101

What do the screens show for `Clc1ccc2nc(N3CCNCC3)nc(-c3ccccc3)c2c1`?
TNAP inh hiacc: -6; bCat KO growth: 1.2*; TNAP inh noacc: 6; TNAP act hiacc: 1.1; Lmaj promast: 101*; HCT116 PTEN-null: 1.3*

How did CCOC(=O)c1c(NC(=O)CSc2nc3cccnc3n2C)sc(C(C)=O)c1C do in these assays?
TNAP inh hiacc: 1; bCat KO growth: 68; TNAP inh noacc: 4; TNAP act hiacc: 1; Lmaj promast: -4; HCT116 PTEN-null: 59

Results for COc1ccc(-n2c(=S)[nH]c3ccccc32)cc1 ?
TNAP inh hiacc: -3; bCat KO growth: 85; TNAP inh noacc: -30; TNAP act hiacc: 1; Lmaj promast: 53*; HCT116 PTEN-null: 35

How did COc1ccc(NCc2nnc(SCC(=O)Nc3ccccc3)n2C)cc1 do in these assays?
TNAP inh hiacc: -2; TNAP inh noacc: 1; TNAP act hiacc: 1; Lmaj promast: -4

How did CC(c1nc2ccccc2c(=O)[nH]1)N1CCN(C)CC1 (stereo not given) do in these assays?
TNAP inh hiacc: -3; bCat KO growth: 95; TNAP inh noacc: -9; TNAP act hiacc: 1; Lmaj promast: -5; HCT116 PTEN-null: 90

What do the screens show for `COc1cnc(-c2ccccn2)nc1Oc1ccccc1`?
TNAP inh hiacc: 2; TNAP inh noacc: -1; TNAP act hiacc: 1; Lmaj promast: 9

How did Cc1cc(N2CCN(C)CC2)nc2ccc(NC(=S)N3CCCCCC3)cc12 do in these assays?
TNAP inh hiacc: -9; TNAP inh noacc: 4; TNAP act hiacc: 1.1; Lmaj promast: 22

Results for Cc1cc(C)nc(/N=C(\N)N(Cc2ccccc2)Cc2ccccc2)n1 ?
TNAP inh hiacc: -1; TNAP inh noacc: -10; TNAP act hiacc: 1; Lmaj promast: 90*
